Results on seven compounds are retold here after ChEMBL document CHEMBL1156706, “Structure-activity relationships of novel heteroaryl-acrylonitriles as cytotoxic and antibacterial agents” (Eur J Med Chem, 2008).

The subject of one series is RT-4. Kind of series: Cytotoxicity against human RT4 cells after 96 hrs by microtiter assay. The class given is functional, cell-based. The conditions noted are these: RT-4, 96 h. In outline:
(§1)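 DSMZ cell lines in RPMI 1640 with 10% FCS. DMF stocks diluted 1000-fold into medium. Continuous exposure 96 h at 37 °C, 5% CO2. Adherent cells stained with crystal violet. IC50 (50% growth inhibition vs untreated control) obtained by least-squares fitting of dose–response curves, averaging 2–5 independent determinations.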

The next series concerns RT-112. The experiment in a line: Cytotoxicity against human RT112 cells after 96 hrs by microtiter assay. The class given is functional, cell-based. The conditions noted are these: RT-112, 96 h. The gist of the method:
as §1

For a further series, the system named is KYSE-510. Kind of series: Cytotoxicity against human KYSE510 cells after 96 hrs by microtiter assay. The class given is functional, cell-based. The conditions noted are these: KYSE-510, 96 h. In outline: as §1
The subject of another series is A-427. The experiment in a line: Cytotoxicity against human A427 cells after 96 hrs by microtiter assay. The class given is functional, cell-based. As to conditions: A-427, 96 h. In outline: as §1
The subject of the next series is Staphylococcus aureus. Kind of series: Antibacterial activity against Staphylococcus aureus NCTC 4163 after 24 hrs. The class given is functional, organism-based. As to conditions: NCTC 4163, 24 h. In outline: (§2)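 Overnight culture diluted in Mueller–Hinton broth to 10^5 CFU/ml. Compounds dissolved in DMSO and diluted twofold in broth over 0.24–62.5 […]. Tubes inoculated and incubated 24 h at 37 °C. MIC taken as the lowest concentration with no visible growth. Clear tubes were subcultured onto Mueller–Hinton agar, and MBC was taken as the minimal concentration killing the organisms after 24 h.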

In the next series the test system is YAPC. The experiment in a line: Cytotoxicity against human YAPC cells after 96 hrs by microtiter assay. The class given is functional, cell-based. In outline:
as §1

Series [1] concerns Staphylococcus epidermidis. Kind of series: Antibacterial activity against Staphylococcus epidermis NCTC 14990 after 24 hrs. The class given is functional, organism-based. The conditions noted are these: NCTC 14990, 24 h. The gist of the method:
as §2

Series [2] in a line: Aqueous solubility in phosphate buffered saline at pH 7.4 after 24 hrs. The class given is physicochemical. The gist of the method:
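Solid added in excess to Dulbecco's PBS, pH 7.4, and stirred in the dark 24 h at room temperature. Suspension filtered through a 0.22 filter. Filtrate absorbance read at each compound's λmax, and dissolved concentration calculated from the extinction coefficient at that wavelength.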

Series [3] is described as follows: Cytotoxicity against human KYSE70 cells after 96 hrs by microtiter assay. The class given is functional, cell-based. The conditions noted are these: KYSE-70, 96 h. The gist of the method:
as §1

The subject of another series is MCF7. Kind of series: Cytotoxicity against human MCF7 cells after 96 hrs by microtiter assay. The class given is functional, cell-based. The conditions noted are these: MCF7, 96 h. The gist of the method: as §1
The next series deals with SISO. The experiment in a line: Cytotoxicity against human SISO cells after 96 hrs by microtiter assay. The class given is functional, cell-based. In outline: as §1
The next series deals with Enterococcus hirae. Kind of series: Antibacterial activity against Enterococcus hirae NCTC 10541 after 24 hrs. The class given is functional, organism-based. As to conditions: NCTC 10541, 24 h. The gist of the method: as §2
A further series has as its system 5637. The experiment in a line: Cytotoxicity against human 5637 cells after 96 hrs by microtiter assay. The class given is functional, cell-based. The conditions noted are these: Homo sapiens, 5637, 96 h. In outline:
as §1

Series [4] can be described thus: Cytotoxicity against human LCLC-103H cells after 96 hrs by microtiter assay. The class given is functional, cell-based. In outline:
as §1

Series [5] can be described thus: Cytotoxicity against human KYSE520 cells after 96 hrs by microtiter assay. The class given is functional, cell-based. The conditions noted are these: KYSE-520, 96 h. In outline: as §1
The next series relates to DAN-G. Kind of series: Cytotoxicity against human DAN-G cells after 96 hrs by microtiter assay. The class given is functional, cell-based. In outline:
as §1

Series [6] deals with HL-60. The experiment in a line: Cell cycle arrest in human HL60 cells assessed as accumulation at G2/M phase at 0.3 uM after 72 hrs by FACS relative to untreated control. The class given is functional, cell-based. In outline: (§3)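 Unsynchronized HL-60 cells treated 24 or 72 h across 0.03–1 µM. Cells fixed in 70% ice-cold ethanol and DNA stained with propidium iodide. Fractions in G0/G1, S and G2/M quantified by flow cytometry and compared with untreated control.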
On the technique in general: A flow cytometer gives signals particle by particle.

Series [7] has as its system HL-60. The experiment in a line: Cell cycle arrest in human HL60 cells assessed as accumulation at G0/G1 and G2/M phases at 0.15 uM after 72 hrs by FACS relative to untreated control.
The subject of series [8] is HL-60. The experiment in a line: Cell cycle arrest in human HL60 cells assessed as accumulation at G0/G1 and G2/M phases at 0.3 uM after 72 hrs by FACS relative to untreated control.
Series [9] has as its system HL-60. The experiment in a line: Cell cycle arrest in human HL60 cells assessed as accumulation at G0/G1 phase at 0.15 uM after 72 hrs by FACS relative to untreated control. The class given is functional, cell-based. The gist of the method:
as §3

Series [10] deals with HL-60. Kind of series: Cell cycle arrest in human HL60 cells assessed as accumulation at G2/M phase at 0.15 uM after 72 hrs by FACS relative to untreated control. The class given is functional, cell-based. The gist of the method: as §3
For series [11], the system named is HL-60. The experiment in a line: Cell cycle arrest in human HL60 cells assessed as accumulation at G0/G1 phase at 0.3 uM after 72 hrs by FACS relative to untreated control. The class given is functional, cell-based. The gist of the method: as §3

Values after ≈ are worked out from the molar mass of the structure shown. Active and inactive are the calls of the source. The rule behind the calls is not given here. Where only a bound is given, the exact number is not on record here.

As to `N#C/C(=C\c1ccc([N+](=O)[O-])o1)c1nc2ccccc2o1`, the IC50 (usually the concentration that inhibits the measured activity by half) was determined as 3.98 µM in the series with RT-4; 1.41 µM in the series with RT-112; 7 µM in the series with KYSE-510; 1.13 µM in the series with A-427; 2.86 µM in the series with YAPC; 2.91 µM in series [3]. Also, the concentration for half-maximal inhibition (IC50) in the series on MCF7 was 2.87 µM; with SISO, 2.86 µM; in the series with 5637, 1.65 µM; in series [4] it was 1.33 µM; in series [5], 1.68 µM; in the series on DAN-G, 3 µM. In addition, the figures for the minimum inhibitory concentration (MIC) (in the series with Staphylococcus aureus; in [1]; against Enterococcus hirae) were 111 µM (≈ 31.2 µg/mL), 111 µM (≈ 31.2 µg/mL) and > 222 µM, respectively. Moreover, the solubility (as a rule, how much of the substance goes into solution per volume) at 24 h in [2] was < 0.1 µM.
As for `N#C/C(=C\c1ccc([N+](=O)[O-])s1)c1nc2ccccc2s1`, the IC50 with RT-4 is 0.92 µM; in the series with RT-112, 0.75 µM; in the series with KYSE-510, 0.93 µM; in the series on A-427 it was 0.38 µM; in the series with YAPC, 0.42 µM; in [3], 0.51 µM. Moreover, the half-inhibitory concentration (IC50) in the series on MCF7 is 0.83 µM; in the series on SISO, 0.64 µM; in the series with 5637, 0.62 µM; in series [4], 0.88 µM; in series [5], 0.46 µM; with DAN-G it was 0.72 µM. The MIC (commonly the lowest concentration that inhibits growth of the organism) in the series with Staphylococcus aureus was 12 µM (≈ 3.76 µg/mL); in [1], 12 µM (≈ 3.76 µg/mL); against Enterococcus hirae, > 200 µM. In [2], the solubility at 24 h was < 0.1 µM.
Consider `N#C/C(=C\c1ccc([N+](=O)[O-])s1)c1nc2ccccc2[nH]1`, for which the concentration for half-maximal inhibition (IC50) in the series with RT-4 turned out to be 0.53 µM; with RT-112 it was 0.44 µM; in the series with KYSE-510, 0.4 µM; in the series with A-427 it was 0.15 µM; in the series with YAPC, 0.21 µM; in series [3], 0.19 µM. Further, the concentration for half-maximal inhibition (IC50) amounted to 0.26 µM with MCF7; 0.48 µM with SISO; 0.19 µM with 5637; 0.21 µM in series [4]; 0.13 µM in series [5]; 0.6 µM in the series on DAN-G. The outcome in the series on HL-60 [6], in the series on HL-60 [7], with HL-60 [8], in the series on HL-60 [9], in the series on HL-60 [10] and with HL-60 [11] was Active. Moreover, the MIC in the series on Staphylococcus aureus was 6.4 µM (≈ 1.9 µg/mL); in series [1], 3.2 µM (≈ 0.948 µg/mL); against Enterococcus hirae it was > 210 µM.
`N#C/C(=C\c1ccccn1)c1nc2ccccc2[nH]1`: the concentration for half-maximal inhibition (IC50) in the series on RT-4 came to 2.68 µM; in the series with RT-112 it was 4.73 µM; in the series with KYSE-510, 3.67 µM; in the series with A-427 it was 2.84 µM; with YAPC, 6.58 µM; in [3], 6.82 µM. Also, the 50% inhibitory concentration (IC50) is 8.14 µM with MCF7; 1.91 µM in the series on SISO; 2.28 µM in the series on 5637; 7.42 µM in series [4]; 10.5 µM in [5]; 3.67 µM with DAN-G. Besides, the minimal inhibitory concentration (MIC) in the series with Staphylococcus aureus was > 215 µM; in [1] it was 215 µM (≈ 52.9 µg/mL); in the series on Enterococcus hirae it was > 215 µM.
In the case of `N#C/C(=C\c1ccc([N+](=O)[O-])s1)c1nc2cccnc2[nH]1`, the IC50 in the series on RT-4 was 0.33 µM; with RT-112, 0.62 µM; in the series with KYSE-510, 0.74 µM; in the series with A-427, 0.11 µM; in the series with YAPC, 0.3 µM; in series [3] it was 0.38 µM. For the same compound, the half-maximal inhibitory concentration (IC50) was determined as 0.2 µM in the series with MCF7; 0.53 µM in the series on SISO; 0.17 µM with 5637; 0.11 µM in series [4]; 0.32 µM in [5]; 0.62 µM in the series with DAN-G. The minimal inhibitory concentration (MIC) against Staphylococcus aureus is 6.4 µM (≈ 1.9 µg/mL); in series [1], 3.2 µM (≈ 0.951 µg/mL); against Enterococcus hirae, 210 µM (≈ 62.4 µg/mL). Further, in series [2], the solubility at 24 h came out at 0.5 µM (≈ 0.149 µg/mL).
On to `N#C/C(=C\c1ccc([N+](=O)[O-])o1)c1nc2ccccc2s1`, for which the IC50 amounted to 4.3 µM in the series on RT-4; 1.78 µM in the series with RT-112; 5.44 µM in the series on KYSE-510; 1.21 µM with A-427; 2.25 µM in the series on YAPC; 2.38 µM in [3]. Moreover, the IC50 with MCF7 was 3.33 µM; in the series on SISO, 2.5 µM; in the series on 5637, 2.37 µM; in [4] it was 1.47 µM; in series [5], 2 µM; in the series on DAN-G it was 3.84 µM. Further, the minimal inhibitory concentration (MIC) (against Staphylococcus aureus; in [1]; with Enterococcus hirae) was > 210 µM in each case. Moreover, the concentration in solution in series [2] (solubility at 24 h) was 0.7 µM (≈ 0.208 µg/mL).
With `N#C/C(=C\c1ccc([N+](=O)[O-])s1)c1nc2ccccc2o1`, the IC50 turned out to be 6.57 µM in the series with RT-4; 3.88 µM in the series on RT-112; 22.6 µM with KYSE-510; 2.33 µM in the series with A-427; 1.7 µM in the series on YAPC; 5.3 µM in series [3]. Also, the concentration for half-maximal inhibition (IC50) is 5.69 µM in the series on MCF7; 14.1 µM in the series on SISO; 3.91 µM in the series with 5637; 12.1 µM in series [4]; 2.76 µM in series [5]; 12.6 µM in the series on DAN-G. The MIC was 210 µM (≈ 62.4 µg/mL) in the series with Staphylococcus aureus, 210 µM (≈ 62.4 µg/mL) in [1] and > 210 µM against Enterococcus hirae. Moreover, in [2], the solubility at 24 h is < 0.1 µM.
